Measured values pooled from the literature.
Compare with care: the assays were run in different laboratories. pIC50: −log10 of the molar value.
Organism: Severe acute respiratory syndrome coronavirus 2

Nc1nc(S[C@@H]2O[C@H](CO)[C@@H](O)[C@H](O)[C@H]2O)[nH]c(=S)c1C(=O)Nc1ccccc1
pIC50 (viral replication; Vero C1008; 72 h): 4.32

COC(=O)c1ccc2c(c1)NC(=O)/C2=C(\Nc1ccc(N(C)C(=O)CN2CCN(C)CC2)cc1)c1ccccc1
pIC50 (viral replication, inhibitor; Huh-7): < 5.70

Nc1nc(S[C@@H]2O[C@H](CO)[C@@H](O)[C@H](O)[C@H]2O)[nH]c(=S)c1C(=O)Nc1ccc(Cl)cc1
pIC50 (viral replication; Vero C1008; 72 h): 4.34

Nc1nc2nc[nH]c2c(=S)[nH]1
pIC50 (viral replication, inhibitor; Huh-7): 6.75

COc1cc2c(cc1OC)CN(CCc1ccc(NC(=O)c3cccc4c(=O)c5cccc(OC)c5[nH]c34)cc1)CC2
pIC50 (viral replication; Vero C1008): 6.24

OC(c1cc(C(F)(F)F)nc2c(C(F)(F)F)cccc12)C1CCCCN1 (stereo not shown)
pIC50 (viral replication, inhibitor; Vero C1008): 5.15

CCCN(CCC)CCc1ccc(OC)c(OCCc2ccccc2)c1
pIC50 (viral replication, inhibitor; A549-ACE2): 5.85

Nc1c2ccccc2nc2ccccc12
pIC50 (viral replication, inhibitor; Calu-3; 40 h): 5.35

CN(C)CCC=C1c2ccccc2CCc2ccccc21
pIC50 (viral replication; Vero C1008): 5.55

CCCC(CCC)C(=O)O
pIC50 (viral replication, inhibitor; Huh-7): < 5.70

CCC(CC)COC(=O)[C@H](C)N[P@](=O)(OC[C@H]1O[C@@](C#N)(c2ccc3c(N)ncnn23)[C@H](O)[C@@H]1O)Oc1ccccc1
pIC50 (plaque formation, inhibitor; Vero C1008): 6.72

CN(CCc1ccc(Cl)c(Cl)c1)CCN1CCCC1
pIC50 (viral replication, inhibitor; A549-ACE2): 5.83

CCCCc1oc2ccc(NS(C)(=O)=O)cc2c1C(=O)c1ccc(OCCCN(CCCC)CCCC)cc1
pIC50 (viral replication, inhibitor; Vero C1008): 5.82

CCCCc1oc2ccc(NS(C)(=O)=O)cc2c1C(=O)c1ccc(OCCCN(CCCC)CCCC)cc1
pIC50 (viral replication, inhibitor; Calu-3; 40 h): 5.53

CC(C)c1nc(CN(C)C(=O)N[C@H](C(=O)N[C@@H](Cc2ccccc2)C[C@H](O)[C@H](Cc2ccccc2)NC(=O)OCc2cncs2)C(C)C)cs1
pIC50 (viral replication, inhibitor; Vero C1008): 4.70 to 4.93

OC(CCN1CCCCC1)(c1ccccc1)C1CCCCC1 (stereo not shown)
pIC50 (viral replication; Vero C1008): 5.05

CCN(CC)CCCC(C)Nc1ccnc2cc(Cl)ccc12 (stereo not shown)
pIC50 (viral replication, inhibitor; Vero C1008): 5.86

CN(C)CCCN1c2ccccc2Sc2ccc(Cl)cc21
pIC50 (viral replication; Vero C1008): 6.55

CC(C)[N+]1(C)[C@@H]2CC[C@H]1C[C@@H](OC(=O)C(CO)c1ccccc1)C2 (stereo partly shown)
pIC50 (viral replication, inhibitor; Huh-7): 7.25

CC[C@H](C)C[C@H](C)CCCCCCCCC(=O)N[C@H]1C[C@@H](O)[C@@H](NCCN)NC(=O)[C@@H]2[C@@H](O)CCN2C(=O)[C@H]([C@H](O)CCN)NC(=O)[C@H]([C@H](O)[C@@H](O)c2ccc(O)cc2)NC(=O)[C@@H]2C[C@@H](O)CN2C(=O)[C@H]([C@@H](C)O)NC1=O
IC50 (viral replication, inhibitor; Vero; 24 h): > 200 µg/mL

c1ccc([C@H]2CN3CCSC3=N2)cc1
pIC50 (viral replication, inhibitor; Huh-7): < 5.70

OCCN1CCN(CCCN2c3ccccc3C=Cc3ccccc32)CC1
pIC50 (viral replication, inhibitor; A549-ACE2): 5.60
